Measurements reported in ChEMBL document CHEMBL4425163, “Structure elucidation of anti-methicillin resistant Staphylococcus aureus (MRSA) flavonoids from balsam poplar buds” (Bioorg Med Chem, 2016).
Values after ≈ are worked out from the molar mass of the structure shown.

Key:
Staphylococcus aureus [1] = test: Antibacterial activity against methicillin resistant Staphylococcus aureus clinical isolate 8 incubated […] by microdilution resazurin assay; type: functional
Staphylococcus aureus [2] = test: Antibacterial activity against methicillin resistant Staphylococcus aureus clinical isolate 1 incubated […] by microdilution resazurin assay; type: functional
Staphylococcus aureus [3] = test: Antibacterial activity against methicillin resistant Staphylococcus aureus clinical isolate 9 incubated […] by microdilution resazurin assay; type: functional
Staphylococcus aureus [4] = test: Antibacterial activity against methicillin resistant Staphylococcus aureus clinical isolate 6 incubated […] by microdilution resazurin assay; type: functional
Staphylococcus aureus [5] = test: Antibacterial activity against methicillin resistant Staphylococcus aureus clinical isolate 2 incubated […] by microdilution resazurin assay; type: functional
Staphylococcus aureus [6] = test: Antibacterial activity against Staphylococcus aureus ATCC 25923 incubated […] by microdilution resazurin assay; type: functional
Staphylococcus aureus [7] = test: Antibacterial activity against methicillin resistant Staphylococcus aureus clinical isolate 10 incubated […] by microdilution resazurin assay; type: functional
Staphylococcus aureus [8] = test: Antibacterial activity against methicillin resistant Staphylococcus aureus clinical isolate 7 incubated […] by microdilution resazurin assay; type: functional
Staphylococcus aureus [9] = test: Antibacterial activity against methicillin resistant Staphylococcus aureus clinical isolate 5 incubated […] by microdilution resazurin assay; type: functional
Staphylococcus aureus [10] = test: Antibacterial activity against methicillin resistant Staphylococcus aureus clinical isolate 3 incubated for 7 to 14 days by microdilution resazurin assay
[11] = Cytotoxicity against human WS1 cells by resazurin reduction assay; type: cell-based; conditions: Homo sapiens, WS1
Summary of the method: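 WS1 human fibroblast line; resazurin reduction test, slightly modified from an earlier method. Etoposide served as positive control.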

Staphylococcus aureus [12] = test: Antibacterial activity against methicillin resistant Staphylococcus aureus clinical isolate 4 incubated for 7 to 14 days by microdilution resazurin assay
[13] = Staphylococcus aureus, ATCC 25923, read-out: MIC
[14] = Staphylococcus aureus, isolate 8, read-out: MIC
[15] = Staphylococcus aureus, isolate 1, read-out: MIC
[16] = Staphylococcus aureus, isolate 9, read-out: MIC
[17] = Staphylococcus aureus, isolate 6, read-out: MIC
[18] = Staphylococcus aureus, isolate 2, read-out: MIC
[19] = Staphylococcus aureus, isolate 10, read-out: MIC
[20] = Staphylococcus aureus, isolate 7, read-out: MIC
[21] = Staphylococcus aureus, isolate 5, read-out: MIC

Row | Compound | MIC (Staphylococcus aureus [1]) [µM] | MIC (Staphylococcus aureus [2]) [µM] | MIC (Staphylococcus aureus [6]; [13]) [µM] | MIC (Staphylococcus aureus [1]; [14]) [µM] | MIC (Staphylococcus aureus [2]; [15]) [µM] | MIC (Staphylococcus aureus [10]) [µM] | IC50 [11] [µM] | MIC (Staphylococcus aureus [3]; [16]) [µM] | MIC (Staphylococcus aureus [4]; [17]) [µM] | MIC (Staphylococcus aureus [5]; [18]) [µM] | MIC (Staphylococcus aureus [7]; [19]) [µM] | MIC (Staphylococcus aureus [8]; [20]) [µM] | MIC (Staphylococcus aureus [9]; [21]) [µM] | MIC (Staphylococcus aureus [12]) [µM] | further results
1 | GENTAMICIN | 0.09 | 0.05 | – | – | – | – | – | – | – | – | – | – | – | – | MIC (Staphylococcus aureus [3]): 0.07 µM; MIC (Staphylococcus aureus [4]): 0.05 µM; MIC (Staphylococcus aureus [5]): 0.04 µM; MIC (Staphylococcus aureus [6]): 0.03 µM; MIC (Staphylococcus aureus [7]): 0.07 µM; MIC (Staphylococcus aureus [8]): 0.07 µM; MIC (Staphylococcus aureus [9]): 0.08 µM
2 | O=C(CCc1ccccc1)c1c(O)cc2c(c1O)CC(O)C(c1ccc(O)cc1)O2 (stereo in doubt; (+)-17) | 50 (≈ 20.3 µg/mL) | – | 50 (≈ 20.3 µg/mL) | – | – | – | – | – | – | – | – | – | – | – | MIC (Staphylococcus aureus [7]): >50 µM; MIC (Staphylococcus aureus [8]): 50 µM (≈ 20.3 µg/mL)
3 | O=C(CCc1ccccc1)c1c(O)cc(O)c(C/C=C/c2ccc(O)cc2)c1O | – | – | 6 (≈ 2.34 µg/mL) | 3 (≈ 1.17 µg/mL) | 6 (≈ 2.34 µg/mL) | 6 (≈ 2.34 µg/mL) | > 10 | 3 (≈ 1.17 µg/mL) | 50 (≈ 19.5 µg/mL) | 6 (≈ 2.34 µg/mL) | 6 (≈ 2.34 µg/mL) | 6 (≈ 2.34 µg/mL) | 3 (≈ 1.17 µg/mL) | 6 (≈ 2.34 µg/mL) | –
4 | COc1ccc(CCC(=O)c2c(O)cc(O)c3c2OC(c2ccc(O)cc2)C(O)C3)cc1 (stereo in doubt; (+)-16) | 50 (≈ 21.8 µg/mL) | >50 | 25 (≈ 10.9 µg/mL) | – | – | – | – | – | – | – | – | – | – | – | MIC (Staphylococcus aureus [5]): 50 µM (≈ 21.8 µg/mL); MIC (Staphylococcus aureus [7]): >50 µM; MIC (Staphylococcus aureus [9]): >50 µM
5 | COc1ccc(CCC(=O)c2c(O)c3c(c4c2OC(c2ccc(O)cc2)C(C/C=C/c2ccc(O)cc2)C4)OC(c2ccc(O)cc2)C(C/C=C/c2ccc(O)cc2)C3)cc1 (racemic) | – | – | > 50 | > 50 | > 50 | > 50 | > 10 | > 50 | > 50 | > 50 | > 50 | > 50 | > 50 | > 50 | –
6 | O=C(/C=C/c1ccccc1)OCC(C/C=C/c1ccc(O)cc1)C(c1ccc(O)cc1)c1c(O)cc(O)c(C(=O)CCc2ccccc2)c1O (racemic) | – | – | 50 (≈ 33.5 µg/mL) | 25 (≈ 16.8 µg/mL) | 25 (≈ 16.8 µg/mL) | 13 (≈ 8.72 µg/mL) | > 10 | 25 (≈ 16.8 µg/mL) | 25 (≈ 16.8 µg/mL) | 25 (≈ 16.8 µg/mL) | 25 (≈ 16.8 µg/mL) | 25 (≈ 16.8 µg/mL) | 3 (≈ 2.01 µg/mL) | 25 (≈ 16.8 µg/mL) | –
7 | O=C(CCc1ccccc1)c1c(O)cc2c(c1O)C[C@@H](C/C=C/c1ccc(O)cc1)[C@H](c1ccc(O)cc1)O2 (racemic) | – | – | > 50 | > 50 | > 50 | > 50 | > 10 | > 50 | > 50 | > 50 | > 50 | > 50 | > 50 | > 50 | –
8 | O=C(CCc1ccccc1)c1c(O)cc(O)c2c1OC(c1ccc(O)cc1)CC2 (stereo in doubt; (-)-12) | 6 (≈ 2.34 µg/mL) | 6 (≈ 2.34 µg/mL) | – | – | – | 6 (≈ 2.34 µg/mL) | > 10 | 13 (≈ 5.08 µg/mL) | 13 (≈ 5.08 µg/mL) | – | 13 (≈ 5.08 µg/mL) | 6 (≈ 2.34 µg/mL) | 6 (≈ 2.34 µg/mL) | – | MIC (Staphylococcus aureus [5]): 6 µM (≈ 2.34 µg/mL)
9 | O=C(CCc1ccccc1)c1c(O)cc(O)c2c1OC(c1ccc(O)cc1)C(O)C2 (stereo in doubt; (+)-15) | 25 (≈ 10.2 µg/mL) | 25 (≈ 10.2 µg/mL) | 25 (≈ 10.2 µg/mL) | – | – | – | – | – | – | – | – | – | – | – | MIC (Staphylococcus aureus [3]): 25 µM (≈ 10.2 µg/mL); MIC (Staphylococcus aureus [4]): 25 µM (≈ 10.2 µg/mL)
10 | COc1cc(O)c(C(=O)CCc2ccc(O)cc2)c(O)c1C/C=C/c1ccc(O)cc1 | – | – | > 50 | 50 (≈ 21 µg/mL) | > 50 | 50 (≈ 21 µg/mL) | > 10 | > 50 | 50 (≈ 21 µg/mL) | 50 (≈ 21 µg/mL) | 50 (≈ 21 µg/mL) | 50 (≈ 21 µg/mL) | 50 (≈ 21 µg/mL) | 50 (≈ 21 µg/mL) | –
11 | COc1ccc(CCC(=O)c2c(O)c(C/C=C/c3ccc(O)cc3)c(O)c3c2O[C@@H](c2ccc(O)cc2)[C@H](C/C=C/c2ccc(O)cc2)C3)cc1 (racemic) | – | – | 13 (≈ 8.9 µg/mL) | 13 (≈ 8.9 µg/mL) | 6 (≈ 4.11 µg/mL) | 3 (≈ 2.05 µg/mL) | > 10 | 13 (≈ 8.9 µg/mL) | 6 (≈ 4.11 µg/mL) | 6 (≈ 4.11 µg/mL) | 13 (≈ 8.9 µg/mL) | 6 (≈ 4.11 µg/mL) | 13 (≈ 8.9 µg/mL) | 13 (≈ 8.9 µg/mL) | –
12 | COc1ccc(CCC(=O)c2c(O)cc(O)c(C/C=C/c3ccc(O)cc3)c2O)cc1 | – | – | > 50 | 25 (≈ 10.5 µg/mL) | 50 (≈ 21 µg/mL) | 13 (≈ 5.47 µg/mL) | > 10 | 25 (≈ 10.5 µg/mL) | 25 (≈ 10.5 µg/mL) | 25 (≈ 10.5 µg/mL) | 25 (≈ 10.5 µg/mL) | 25 (≈ 10.5 µg/mL) | 13 (≈ 5.47 µg/mL) | 13 (≈ 5.47 µg/mL) | –
